Laboratory results from publication PMC5903019 (International Journal of Pharmaceutical Investigation, 2017).
≈ marks a conversion by molar mass, not a printed value. Where two headings read alike, the source gives them in different places.

How the values were obtained:
tubulin polymerization = details: cited from earlier work
A375 cell line = details: cited from earlier work
[1] = rats, i.p.; cited from earlier work
[2] = Saturation solubility of EAPB0503 in solvents by HPLC; assay type: physicochemical; details: for solubility: thermodynamic from solid
Procedure, shortened: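 Solvents, including purified water, were saturated with solid test compound and centrifuged at 5000 g for 5 min. The supernatant was quantified by HPLC on a C8 column using acetonitrile/2 mM ammonium formate pH 3 at 0.6 mL/min with a 12 min run. The column was held at 20°C and detection was by UV. Calibration used DMSO standards from 50–1000 μg/mL.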

[3] = Thermogravimetric analysis; assay type: physicochemical
Procedure, shortened: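 Thermogravimetric analysis of a 5.0 ± 0.5 mg sample in a ceramic pan under nitrogen at 2 bars. The sample was heated from 20°C to 350°C at 10°C/min to obtain the degradation temperature.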

[4] = Solubility screening of EAPB0503 in oils; assay type: physicochemical
Procedure, shortened: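 5 mg of test compound was added to 1 g of pharmaceutical-grade oil ([…], castor, olive, soybean or sesame). Samples were magnetically stirred for 24 h at 20°C and then checked for complete solubilization.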

[5] = cited from earlier work
[6] = cited from earlier work; remark: listed apart in the source

CNc1nc2ccccc2n2c(-c3cccc(OC)c3)cnc12 [EAPB0503, 1-[3-methoxyphenyl]-N-methylimidazo [1,2-a] quinoxalin-4-amine]
Inhibition of the tubulin polymerization (tubulin polymerization): potent inhibition | IC50 (A375 cell line; A375 cell line growth): 0.2 µM | Fold increase activity compared to EAPB0203 (A375 cell line; in vitro activity, human melanoma cell lines): 9 | Bioavailability after intraperitoneal administration [1]: 35% | Maximum concentration (solubility) ([2]; Purified water): <0.1 mg/mL | solubility ([2]; dimethyl sulfoxide, organic solvent or mixture): 16.6 mg/mL (≈ 54.5 mM) | solubility ([2]; dimethylacetamide, organic solvent or mixture): 24.8 mg/mL (≈ 81.5 mM) | solubility ([2]; phosphate buffered saline, aqueous buffer): < 0.1 mg/mL | solubility ([2]; purified water, water): < 0.1 mg/mL | Degradation temperature (TGA) [3]: 347 °C | Degradation temperature onset (TGA) ([3]; onset): 210 °C | Solubility in Labrafac WL 139 ([4]; Labrafac WL 139): higher than 12 mg/g | solubility at 24 h ([4]; Labrafac WL 1349 (semi-synthetic oil), oil or lipid, thermodynamic from solid): 12 mg/mL (≈ 39.4 mM) | Concentration obtainable in vegetable oils ([4]; castor, olive, soybean and sesame oils): ≤ 1000 µg/mL | Solubilization in vegetable oils ([4]; castor, olive, soybean and sesame oils, 5 mg/mL, room temperature): not complete

CC(=O)O[C@@]12CO[C@@H]1C[C@H](O)[C@@]1(C)C(=O)[C@H](O)C3=C(C)[C@@H](OC(=O)[C@H](O)[C@@H](NC(=O)OC(C)(C)C)c4ccccc4)C[C@@](O)([C@@H](OC(=O)c4ccccc4)[C@H]21)C3(C)C [docetaxel]
Drug loading in LNC ([5]; encapsulated in LNC): 2 mg/mL

COc1cc([C@@H]2c3cc4c(cc3[C@@H](O[C@@H]3O[C@@H]5CO[C@@H](C)O[C@H]5[C@H](O)[C@H]3O)[C@H]3COC(=O)[C@H]23)OCO4)cc(OC)c1O [etoposide]
Water solubility [6]: 0.978 mg/mL | Drug efficiency (encapsulation) in LNC ([5]; formulated in LNC): 56.7 ± 21.3% | Drug loading in LNC ([5]; formulated in LNC): 6.5 ± 3.0 mg/g

CC(=O)O[C@H]1C(=O)[C@@]2(C)[C@H]([C@H](OC(=O)c3ccccc3)[C@]3(O)C[C@H](OC(=O)[C@H](O)[C@@H](NC(=O)c4ccccc4)c4ccccc4)C(C)=C1C3(C)C)[C@]1(OC(C)=O)CO[C@@H]1C[C@@H]2O [paclitaxel]
Drug loading in LNC ([5]; encapsulated in LNC): 4 mg/mL
